According to ChEMBL document CHEMBL1126237, “Synthesis and receptor binding properties of fluoro- and iodo-substituted high affinity sigma receptor ligands: identification of potential PET and SPECT sigma receptor imaging agents” (J Med Chem, 1992):

How the values were obtained:
[1] = target: T1, Kappa-type opioid receptor (Cavia porcellus, UniProt P41144); experiment: Binding affinity against Opioid receptor kappa 1 from guinea pig brain, using [3H](-)-bremazocine as radioligand; NI=no inhibition
Method in brief: (§1)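 Guinea pig brain crude P2 membranes (500 μg protein) with 2 nM [3H](-)-bremazocine, plus 100 nM DAMGO and 100 nM DSTLE to block μ/δ sites. Incubated in 0.5 mL 10 mM Tris-HCl pH 7.4, 90 min, 25 °C. Nonspecific binding with 10 μM levallorphan. Filtration. Screened at 100–10 000 nM. No inhibition = <30% at 10 000 nM.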

[2] = target: T2, D(2) dopamine receptor (Rattus norvegicus, UniProt P61169); experiment: Binding affinity against dopamine receptor D2 from rat brain, using [3H](-)-sulpiride as radioligand.
Method in brief: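 Rat brain crude P2 membranes (500 μg protein) incubated with 5 nM [3H](-)-sulpiride in 50 mM Tris-HCl pH 7.7 + 120 mM NaCl, 60 min, 25 °C; nonspecific with 1 μM haloperidol; filtration.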

[3] = target: Muscarinic acetylcholine receptor; experiment: Binding affinity against muscarinic cholinergic receptor from rat brain, using [3H]-QNB as radioligand.
Method in brief: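 Rat brain P2 membranes (~500 μg protein) with 0.3 nM [3H]QNB in 0.5 mL Krebs-Henseleit/HEPES pH 7.4, 60–90 min, 37 °C. Nonspecific binding with 10 μM QNB. Stopped with ice-cold PBS, then filtration. […] IC50 converted to Ki by Cheng-Prusoff.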

[4] = target: T1, Kappa-type opioid receptor; experiment: Binding affinity against opioid receptor kappa from guinea pig brain, using [3H](-)-bremazocine as radioligand; NI=no inhibition; method in brief: as §1
[5] = target: T2, D(2) dopamine receptor; experiment: Binding affinity against Dopamine receptor D2 from rat brain, using [3H](-)-sulpiride as radioligand.
Method in brief: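 Rat brain (minus cerebella) crude P2 membranes, 500 μg protein, incubated with 5 nM [3H](-)-sulpiride in 0.5 mL 50 mM Tris-HCl pH 7.7 + 120 mM NaCl, 60 min, 25 °C. Nonspecific binding with 1 μM haloperidol. Filtration, scintillation counting. […] IC50 by curve fitting, Cheng-Prusoff Ki.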

[6] = target: T1, Kappa-type opioid receptor; experiment: Binding affinity against Opioid receptor kappa 1 from guinea pig brain, using [3H](-)-bremazocine as radioligand.; method in brief: as §1
[7] = target: T1, Kappa-type opioid receptor; experiment: Binding affinity against opioid receptor kappa from guinea pig brain, using [3H](-)-bremazocine as radioligand.
Method in brief: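 Guinea pig brain P2 membranes (500 μg protein) with 2 nM [3H](-)-bremazocine plus 100 nM DAMGO and 100 nM DSTLE blocking μ/δ, 10 mM Tris-HCl pH 7.4, 90 min, 25 °C; nonspecific with 10 μM levallorphan; filtration.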

T1 sequence (P41144 whole entry): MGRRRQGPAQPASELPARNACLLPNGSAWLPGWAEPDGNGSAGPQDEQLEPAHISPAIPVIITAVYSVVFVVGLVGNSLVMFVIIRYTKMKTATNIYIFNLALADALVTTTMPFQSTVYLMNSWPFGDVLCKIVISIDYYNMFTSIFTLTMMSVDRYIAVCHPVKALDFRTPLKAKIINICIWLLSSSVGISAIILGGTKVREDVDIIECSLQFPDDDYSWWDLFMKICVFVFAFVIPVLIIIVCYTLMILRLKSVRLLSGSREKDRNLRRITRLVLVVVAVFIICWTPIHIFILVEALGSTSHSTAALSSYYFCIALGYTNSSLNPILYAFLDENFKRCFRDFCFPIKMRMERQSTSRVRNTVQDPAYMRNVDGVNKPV
T2 sequence (P61169 whole entry): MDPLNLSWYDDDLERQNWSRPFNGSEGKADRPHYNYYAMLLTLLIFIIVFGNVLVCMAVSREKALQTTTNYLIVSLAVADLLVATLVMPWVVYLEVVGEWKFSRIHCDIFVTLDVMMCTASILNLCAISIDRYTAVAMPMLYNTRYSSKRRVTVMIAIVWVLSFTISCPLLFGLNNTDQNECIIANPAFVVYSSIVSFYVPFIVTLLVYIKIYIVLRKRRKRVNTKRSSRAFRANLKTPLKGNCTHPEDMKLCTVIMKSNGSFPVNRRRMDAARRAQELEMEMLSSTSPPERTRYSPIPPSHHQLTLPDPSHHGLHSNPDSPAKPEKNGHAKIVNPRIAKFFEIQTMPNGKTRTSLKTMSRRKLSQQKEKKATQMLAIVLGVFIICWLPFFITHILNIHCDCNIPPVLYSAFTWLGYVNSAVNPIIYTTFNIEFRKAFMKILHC

Row | SMILES | Ki [1] | Ki [2] [µM] | Ki [3] [µM] | Ki [4] | Ki [5] [µM] | Ki [6] [µM] | Ki [7] [µM]
1 | CN(CCc1ccc(Cl)c(Cl)c1)CCN1CCCC1 | Not Active | – | – | – | – | – | –
2 | FCCCN1CCN(CCc2ccc(Cl)c(Cl)c2)CC1 | – | 12 | 682.5 | Not Active | – | – | –
3 | CCCN1CCN(CCc2ccc(Cl)c(Cl)c2)CC1 | Not Active | – | – | – | 2.9 | – | –
4 | FCCCN(CCc1ccc(Cl)c(Cl)c1)CCN1CCCC1 | – | – | 32.03 | – | 3.11 | 10.5 | –
5 | CN(CCc1cc(Cl)c(Cl)cc1I)CCN1CCCC1 | – | – | 7 | – | 1.31 | 18.5 | –
6 | CCCCCN1CC[C@@]2(C)c3cc(O)ccc3CC1[C@H]2C (single isomer, unassigned; (+)) | – | 2.53 | 56.85 | – | – | – | 1.99
